How the values were obtained:
Type in all cases: cell-based
human M4 receptor = biological target: T1, human M4 receptor (Homo sapiens, UniProt P08173); assay: Calcium mobilization assay, potency determination; details: for %AChmax ± SEM: efficacy as % of maximal ACh response, hM4; for hM4 PAM activity (in words): hM4, text statement
T1 sequence (P08173 1-479): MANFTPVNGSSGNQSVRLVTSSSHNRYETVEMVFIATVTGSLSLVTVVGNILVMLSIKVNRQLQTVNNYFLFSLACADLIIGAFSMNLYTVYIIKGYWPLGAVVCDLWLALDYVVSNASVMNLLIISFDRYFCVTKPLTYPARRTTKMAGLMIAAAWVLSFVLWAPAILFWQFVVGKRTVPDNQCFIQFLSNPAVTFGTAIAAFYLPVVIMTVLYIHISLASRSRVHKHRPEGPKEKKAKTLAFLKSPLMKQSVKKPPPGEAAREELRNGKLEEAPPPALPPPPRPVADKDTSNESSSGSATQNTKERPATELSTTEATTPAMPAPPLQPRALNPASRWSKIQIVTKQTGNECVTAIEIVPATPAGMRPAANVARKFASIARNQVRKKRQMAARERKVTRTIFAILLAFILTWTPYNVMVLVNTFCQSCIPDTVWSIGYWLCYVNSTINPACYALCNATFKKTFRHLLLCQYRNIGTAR

M1 = biological target: T2, M1 (Homo sapiens, UniProt P11229); assay: Muscarinic selectivity panel, calcium mobilization; details: concentration up to 30 µM
T2 sequence (P11229 1-460): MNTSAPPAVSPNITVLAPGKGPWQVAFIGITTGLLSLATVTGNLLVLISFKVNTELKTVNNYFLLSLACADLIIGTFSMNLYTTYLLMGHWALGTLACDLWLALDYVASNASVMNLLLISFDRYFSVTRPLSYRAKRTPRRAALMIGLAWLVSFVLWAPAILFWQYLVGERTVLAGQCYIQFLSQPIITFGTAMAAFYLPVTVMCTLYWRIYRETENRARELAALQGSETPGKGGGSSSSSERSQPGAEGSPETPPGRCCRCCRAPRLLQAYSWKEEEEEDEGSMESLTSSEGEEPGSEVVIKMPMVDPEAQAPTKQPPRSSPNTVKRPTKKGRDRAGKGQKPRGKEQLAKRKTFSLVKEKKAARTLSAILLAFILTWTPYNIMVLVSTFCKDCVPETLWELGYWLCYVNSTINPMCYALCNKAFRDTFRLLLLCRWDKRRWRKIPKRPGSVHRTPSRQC
Summary of the method: (§1)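 CHO cells stably expressing the human receptor (M1 transfected into CHO K1; M3 and M5 lines donated), grown in Ham's F-12, 10% heat-inactivated FBS, 20 mM HEPES, 500 µg/mL G418. Cells plated at 15,000/well overnight (37 °C, 5% CO2), then loaded 45 min at 37 °C with Fluo-4 AM in HBSS, 20 mM HEPES, 2.5 mM probenecid. Compound preincubated 144 s (0.3% DMSO final) before ACh; calcium read kinetically at 37 °C.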

M2 = biological target: T3, M2 (Homo sapiens, UniProt P08172); assay: Muscarinic selectivity panel, calcium mobilization; details: concentration up to 30 µM
T3 sequence (P08172 1-466): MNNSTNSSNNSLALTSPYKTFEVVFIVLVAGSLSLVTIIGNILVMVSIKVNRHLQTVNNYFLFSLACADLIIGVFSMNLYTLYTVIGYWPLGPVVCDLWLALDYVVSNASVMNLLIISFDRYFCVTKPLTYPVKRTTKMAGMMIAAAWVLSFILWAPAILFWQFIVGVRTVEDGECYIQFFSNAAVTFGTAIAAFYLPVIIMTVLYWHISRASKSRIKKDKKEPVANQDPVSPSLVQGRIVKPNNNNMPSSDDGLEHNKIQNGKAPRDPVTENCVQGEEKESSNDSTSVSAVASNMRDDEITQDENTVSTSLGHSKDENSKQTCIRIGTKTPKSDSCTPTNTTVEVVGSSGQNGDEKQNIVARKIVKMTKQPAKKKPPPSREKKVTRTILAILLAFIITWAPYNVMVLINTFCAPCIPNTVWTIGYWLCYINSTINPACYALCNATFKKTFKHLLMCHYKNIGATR
Summary of the method: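 CHO cells stably expressing human M2 and cotransfected with chimeric Gqi5, grown in Ham's F-12, 10% heat-inactivated FBS, 20 mM HEPES, 500 µg/mL G418 plus 500 µg/mL hygromycin B. Plated at 15,000 cells/well overnight (37 °C, 5% CO2), then Fluo-4 AM loaded 45 min at 37 °C in HBSS, 20 mM HEPES, 2.5 mM probenecid. Compound preincubated 144 s (0.3% DMSO final) before ACh; fluorescence read at 37 °C.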

M3 = M3 (Homo sapiens, UniProt P20309); assay: Muscarinic selectivity panel, calcium mobilization; details: concentration up to 30 µM
Summary of the method: as §1

M5 = biological target: T4, M5 (Homo sapiens, UniProt P08912); assay: Muscarinic selectivity panel, calcium mobilization; details: concentration up to 30 µM
T4 sequence (P08912 1-532): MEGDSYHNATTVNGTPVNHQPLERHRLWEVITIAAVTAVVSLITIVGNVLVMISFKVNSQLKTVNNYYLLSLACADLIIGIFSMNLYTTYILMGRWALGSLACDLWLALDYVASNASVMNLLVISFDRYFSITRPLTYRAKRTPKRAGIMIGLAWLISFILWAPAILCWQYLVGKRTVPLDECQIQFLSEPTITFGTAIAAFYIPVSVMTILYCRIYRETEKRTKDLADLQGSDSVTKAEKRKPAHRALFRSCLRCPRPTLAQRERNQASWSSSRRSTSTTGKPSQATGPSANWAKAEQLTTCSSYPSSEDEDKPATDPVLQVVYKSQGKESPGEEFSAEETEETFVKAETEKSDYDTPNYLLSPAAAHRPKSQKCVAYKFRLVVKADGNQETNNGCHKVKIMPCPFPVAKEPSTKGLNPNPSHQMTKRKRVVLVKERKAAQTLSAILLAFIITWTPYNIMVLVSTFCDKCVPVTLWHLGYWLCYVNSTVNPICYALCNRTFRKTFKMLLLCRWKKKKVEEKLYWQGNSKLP
Summary of the method: as §1

Chain of M3 (P20309 whole entry): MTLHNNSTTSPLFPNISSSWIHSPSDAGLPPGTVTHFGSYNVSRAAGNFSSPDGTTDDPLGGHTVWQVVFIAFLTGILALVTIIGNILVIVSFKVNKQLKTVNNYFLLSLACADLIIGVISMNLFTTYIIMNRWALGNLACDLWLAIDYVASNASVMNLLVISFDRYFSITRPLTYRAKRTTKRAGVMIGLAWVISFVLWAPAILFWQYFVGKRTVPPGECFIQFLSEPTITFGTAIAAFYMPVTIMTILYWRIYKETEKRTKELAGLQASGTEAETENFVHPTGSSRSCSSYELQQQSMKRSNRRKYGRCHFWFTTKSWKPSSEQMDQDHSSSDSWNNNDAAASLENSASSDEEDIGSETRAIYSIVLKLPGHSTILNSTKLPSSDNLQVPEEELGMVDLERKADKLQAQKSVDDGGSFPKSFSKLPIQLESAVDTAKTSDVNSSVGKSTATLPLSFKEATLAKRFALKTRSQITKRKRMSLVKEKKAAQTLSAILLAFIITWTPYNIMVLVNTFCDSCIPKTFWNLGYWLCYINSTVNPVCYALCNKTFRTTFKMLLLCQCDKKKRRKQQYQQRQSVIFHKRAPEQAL

Compound	%AChmax ± SEM (human M4 receptor)	hM4 PAM activity (in words) (human M4 receptor)	other results
COc1ccc(C)c2sc(C(=O)NC3COC3)nc12 [Compound 49]	Weak		
COc1ccc(C)c2sc(C(=O)NC3CCCC3)nc12 [Compound 48]	Weak		
O=C(Nc1nc2ccccc2s1)C1CCCCO1 (centres unmarked) [Compound 50]		not tolerated	
COc1ccc(C)c2sc(NC(=O)C(C)C)nc12 [Compound 7]	Weak		
COc1ccc(C)c2sc(NC(=O)c3ccncc3)nc12 [Compound 21, N-(4-methoxy-7-methylbenzo[d]thiazol-2-yl)isonicotinamide]			activity at M1 (M1): inactive; activity at M2 (M2): inactive; activity at M3 (M3): inactive; activity at M5 (M5): inactive
COc1ccc(C)c2sc(C(=O)Nc3ccncc3)nc12 [Compound 44]	Weak		
COc1ccc(C)c2sc(NC(=O)C3CCCOC3)nc12 (centres unmarked) [Compound 17]		deleterious to activity	
COc1ccc(C)c2sc(NC(=O)C3CCCCO3)nc12 (centres unmarked) [Compound 16]		deleterious to activity	
